Key:
Format in all cases: functional
Conditions in all cases: route oral
Rattus norvegicus [1] = experiment: Compound was tested for the inhibition of rat reversed passive Arthus pleurisy after peroral administration of 100 mg/kg dose at 3.22*10e6 no of cells with 3.86*10e6 cells of control
Procedure, shortened: (§1)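 Male Wistar rats (about 250 g) were given compound orally before the antiserum. Under ether anesthesia, 0.2 mL rabbit anti-egg albumin antiserum was injected intrapleurally. After 30 min, egg albumin (15 mg/100 g body weight in 0.1 mL saline) was given iv. Rats were killed 4.5 h later and the thoracic cavity was rinsed with 5 mL saline. Exudate volume and infiltrated cell number were measured, with inhibition % versus controls as mean ± SEM.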

Rattus norvegicus [2] = experiment: Compound was tested for the inhibition of rat reversed passive Arthus pleurisy after peroral administration of 100 mg/kg dose at 0.82 mL of exudate volume with 0.86 mL of control (injected intrapleurally); procedure, shortened: as §1
Rattus norvegicus [3] = experiment: Inhibition of Zymosan-induced rat's paw edema(ZPE) after peroral administration of 100 mg/kg dose.
Procedure, shortened: (§2)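 Male Wistar rats (about 150 g) were dosed orally with compound suspended in 5% arabic gum, 1 h before a subplantar hind-paw injection of 0.1 mL saline. The irritant was 1% zymosan for 33 or 1% λ-carrageenin for 34. Paw volume was measured by plethysmograph before dosing and at 4 h (zymosan) or 3 h (carrageenin). Swelling is relative to initial volume, as mean ± SEM. % inhibition is versus the control group's mean swelling.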

Rattus norvegicus [4] = experiment: Antiinflammatory activity on Carrageenan rat's paw edema(CPE) after peroral administration of 100 mg/kg dose with control swelling of 90.0%
Rattus norvegicus [5] = experiment: Antiinflammatory activity on Zymosan-induced rat's paw edema(ZPE) after peroral administration of 100 mg/kg dose with control swelling of 85.5%
Procedure, shortened: (§3)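 Male Wistar rats weighing about 150 g were dosed orally with compound suspended in 5% arabic gum. 1 h later, 1% zymosan in 0.1 mL saline was injected subplantarly into the hind paw. Paw volume was measured by plethysmograph before dosing and 4 h after zymosan, with edema as the volume difference. Inhibition % was derived from mean swelling versus the control group.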

Rattus norvegicus [6] = experiment: Inhibition of carrageenan-induced rat's paw edema (CPE) after peroral administration of 100 mg/kg dose.; procedure, shortened: as §2
Rattus norvegicus [7] = experiment: Compound was tested for the inhibition of rat reversed passive Arthus pleurisy after peroral administration of 100 mg/kg dose at 0.65 mL of exudate volume with 0.86 mL of control (injected intrapleurally); procedure, shortened: as §1
Rattus norvegicus [8] = experiment: Antiinflammatory activity on Carrageenan rat's paw edema(CPE) after peroral administration of 100 mg/kg dose with control swelling of 64.2%
Rattus norvegicus [9] = experiment: Antiinflammatory activity on Zymosan-induced rat's paw edema(ZPE) after peroral administration of 100 mg/kg dose with control swelling of 71.7%; procedure, shortened: as §3
Rattus norvegicus [10] = experiment: Compound was tested for the inhibition of rat reversed passive Arthus pleurisy after peroral administration of 100 mg/kg dose at 3.02*10e6 no of cells with 3.86*10e6 cells of control; procedure, shortened: as §1
Rattus norvegicus [11] = experiment: Compound was tested for the inhibition of rat reversed passive Arthus pleurisy after peroral administration of 10 mg/kg dose at 0.44 mL of exudate volume with 0.55 mL of control (injected intrapleurally); procedure, shortened: as §1
Rattus norvegicus [12] = experiment: Compound was tested for the inhibition of rat reversed passive Arthus pleurisy after peroral administration of 10 mg/kg dose at 3.2*10e6 no of cells with 2.77*10e6 cells of control; procedure, shortened: as §1
Rattus norvegicus [13] = experiment: Compound was tested for the inhibition of rat reversed passive Arthus pleurisy after peroral administration of 3 mg/kg dose at 0.59 mL of exudate volume with 0.55 mL of control (injected intrapleurally)
Procedure, shortened: (§4)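 Male Wistar rats (about 250 g) under ether received 0.2 mL rabbit anti-egg-albumin antiserum intrapleurally. Thirty min later they got 15 mg EA/100 g body weight in 0.1 mL saline iv. Compounds were given orally beforehand. Rats were killed 4.5 h after induction and the thoracic cavity rinsed with 5 mL saline. Exudate volume and infiltrated cell count were read as mean ± SE. % inhibition is versus control.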

Rattus norvegicus [14] = experiment: Compound was tested for the inhibition of rat reversed passive Arthus pleurisy after peroral administration of 3 mg/kg dose at 4.01*10e6 no of cells with 2.77*10e6 cells of control; procedure, shortened: as §4
Rattus norvegicus [15] = experiment: Compound was tested for the inhibition of rat reversed passive Arthus pleurisy after peroral administration of 100 mg/kg dose at 3.36*10e6 no of cells with 3.86*10e6 cells of control; procedure, shortened: as §1
Rattus norvegicus [16] = experiment: Compound was tested for the inhibition of rat reversed passive Arthus pleurisy after peroral administration of 100 mg/kg dose at 0.66 mL of exudate volume with 0.79 mL of control (injected intrapleurally); procedure, shortened: as §1
Rattus norvegicus [17] = experiment: Compound was tested for the inhibition of rat reversed passive Arthus pleurisy after peroral administration of 100 mg/kg dose at 3.37*10e6 no of cells with 3.62*10e6 cells of control; procedure, shortened: as §4
Rattus norvegicus [18] = experiment: Compound was tested for the inhibition of rat reversed passive Arthus pleurisy after peroral administration of 100 mg/kg dose at 0.61 mL of exudate volume with 0.54 mL of control (injected intrapleurally); procedure, shortened: as §1
Rattus norvegicus [19] = experiment: Antiinflammatory activity on Carrageenan rat's paw edema(CPE) after peroral administration of 100 mg/kg dose with control swelling of 68.1%
Rattus norvegicus [20] = experiment: Antiinflammatory activity on Zymosan-induced rat's paw edema(ZPE) after peroral administration of 100 mg/kg dose with control swelling of 62.0%; procedure, shortened: as §3
Rattus norvegicus [21] = experiment: Compound was tested for the inhibition of rat reversed passive Arthus pleurisy after peroral administration of 100 mg/kg dose at 3.02*10e6 no of cells with 3.37*10e cells of control; procedure, shortened: as §1
Rattus norvegicus [22] = experiment: Compound was tested for the inhibition of rat reversed passive Arthus pleurisy after peroral administration of 100 mg/kg dose at 0.43 mL of exudate volume with 0.46 mL of control (injected intrapleurally); procedure, shortened: as §1
Rattus norvegicus [23] = experiment: Antiinflammatory activity on Carrageenan rat's paw edema(CPE) after peroral administration of 100 mg/kg dose with control swelling of 65.6%
Rattus norvegicus [24] = experiment: Antiinflammatory activity on Zymosan-induced rat's paw edema(ZPE) after peroral administration of 100 mg/kg dose with control swelling of 61.0%; procedure, shortened: as §3
Rattus norvegicus [25] = experiment: Compound was tested for the inhibition of rat reversed passive Arthus pleurisy after peroral administration of 100 mg/kg dose at 5.76*10e6 no of cells with 7.4*10e6 cells of control; procedure, shortened: as §4
Rattus norvegicus [26] = experiment: Antiinflammatory activity on Carrageenan rat's paw edema(CPE) after peroral administration of 100 mg/kg dose with control swelling of 73.7%
Rattus norvegicus [27] = experiment: Compound was tested for the inhibition of rat reversed passive Arthus pleurisy after peroral administration of 100 mg/kg dose at 0.66 mL of exudate volume with 0.82 mL of control (injected intrapleurally); procedure, shortened: as §1
Rattus norvegicus [28] = experiment: Compound was tested for the inhibition of rat reversed passive Arthus pleurisy after peroral administration of 100 mg/kg dose at 3.77*10e6 no of cells with 3.86*10e6 cells of control; procedure, shortened: as §4
Rattus norvegicus [29] = experiment: Compound was tested for the inhibition of rat reversed passive Arthus pleurisy after peroral administration of 100 mg/kg dose at 0.64 mL of exudate volume with 0.79 mL of control (injected intrapleurally); procedure, shortened: as §1
Rattus norvegicus [30] = experiment: Antiinflammatory activity on Carrageenan rat's paw edema(CPE) after peroral administration of 100 mg/kg dose with control swelling of 63.7%
Rattus norvegicus [31] = experiment: Antiinflammatory activity on Zymosan-induced rat's paw edema(ZPE) after peroral administration of 100 mg/kg dose with control swelling of 69.5%; procedure, shortened: as §3
Rattus norvegicus [32] = experiment: Compound was tested for the inhibition of rat reversed passive Arthus pleurisy after peroral administration of 100 mg/kg dose at 1.19*10e6 no of cells with 7.4*10e6 cells of control; procedure, shortened: as §1
Rattus norvegicus [33] = experiment: Compound was tested for the inhibition of rat reversed passive Arthus pleurisy after peroral administration of 100 mg/kg dose at 0.28 mL of exudate volume with 0.82 mL of control (injected intrapleurally); procedure, shortened: as §1
Rattus norvegicus [34] = experiment: Antiinflammatory activity on Carrageenan rat's paw edema(CPE) after peroral administration of 100 mg/kg dose with control swelling of 71.9%
Rattus norvegicus [35] = experiment: Antiinflammatory activity on Zymosan-induced rat's paw edema(ZPE) after peroral administration of 100 mg/kg dose with control swelling of 72.9%; procedure, shortened: as §3
Rattus norvegicus [36] = experiment: Compound was tested for the inhibition of rat reversed passive Arthus pleurisy after peroral administration of 100 mg/kg dose at 3.82*10e6 no of cells with 3.62*10e6 cells of control; procedure, shortened: as §4
Rattus norvegicus [37] = experiment: Compound was tested for the inhibition of rat reversed passive Arthus pleurisy after peroral administration of 100 mg/kg dose at 0.72 mL of exudate volume with 0.54 mL of control (injected intrapleurally); procedure, shortened: as §1

Compound: O=C(Nc1cccc(Cl)c1)c1c(O)c2cccnc2n(-c2ccccc2)c1=O
- inhibition in vivo at 100 mg/kg (Rattus norvegicus [1]): 21.7%
- inhibition in vivo at 100 mg/kg (Rattus norvegicus [2]): 5.2%
- inhibition in vivo at 100 mg/kg (Rattus norvegicus [3]): 7.6%
- Swelling (Rattus norvegicus [4]): 77.9%
- Swelling (Rattus norvegicus [5]): 79%
- inhibition in vivo at 100 mg/kg (Rattus norvegicus [6]): 13.4%

Compound: Cc1cccc(NC(=O)c2c(O)c3cccnc3n(-c3ccccc3)c2=O)c1
- inhibition in vivo at 100 mg/kg (Rattus norvegicus [3]): 14.2%
- inhibition in vivo at 100 mg/kg (Rattus norvegicus [7]): 27.3%
- Swelling (Rattus norvegicus [8]): 61.3%
- Swelling (Rattus norvegicus [9]): 61.5%
- inhibition in vivo at 100 mg/kg (Rattus norvegicus [6]): 4.5%
- inhibition in vivo at 100 mg/kg (Rattus norvegicus [10]): 28.5%

Compound: COc1ccc2c(c1)c(CC(=O)O)c(C)n2C(=O)c1ccc(Cl)cc1 [INDOMETHACIN]
- inhibition in vivo at 10 mg/kg (Rattus norvegicus [11]): 23.9%
- inhibition in vivo at 10 mg/kg (Rattus norvegicus [12]): -20.9%
- inhibition in vivo at 3 mg/kg (Rattus norvegicus [13]): -8.7%
- inhibition in vivo at 3 mg/kg (Rattus norvegicus [14]): -60.2%

Compound: O=C(Nc1cccc([N+](=O)[O-])c1)c1c(O)c2cccnc2n(-c2ccccc2)c1=O
- inhibition in vivo at 100 mg/kg (Rattus norvegicus [15]): 15.4%
- inhibition in vivo at 100 mg/kg (Rattus norvegicus [3]): 5.7%
- Swelling (Rattus norvegicus [4]): 83.6%
- Swelling (Rattus norvegicus [5]): 80.6%
- inhibition in vivo at 100 mg/kg (Rattus norvegicus [16]): 19.1%
- inhibition in vivo at 100 mg/kg (Rattus norvegicus [6]): 7.4%

Compound: O=C(NCc1ccccc1)c1c(O)c2cccnc2n(-c2ccccc2)c1=O
- inhibition in vivo at 100 mg/kg (Rattus norvegicus [17]): 9.6%
- inhibition in vivo at 100 mg/kg (Rattus norvegicus [18]): -14.3%
- inhibition in vivo at 100 mg/kg (Rattus norvegicus [3]): 1.6%
- Swelling (Rattus norvegicus [19]): 60.4%
- Swelling (Rattus norvegicus [20]): 60.3%
- inhibition in vivo at 100 mg/kg (Rattus norvegicus [6]): 11.3%

Compound: O=C(NN1CCOCC1)c1c(O)c2cccnc2n(-c2ccccc2)c1=O
- inhibition in vivo at 100 mg/kg (Rattus norvegicus [21]): 10.4%
- inhibition in vivo at 100 mg/kg (Rattus norvegicus [22]): 14.6%
- inhibition in vivo at 100 mg/kg (Rattus norvegicus [3]): -8.5%
- Swelling (Rattus norvegicus [23]): 82.8%
- Swelling (Rattus norvegicus [24]): 66.2%
- inhibition in vivo at 100 mg/kg (Rattus norvegicus [6]): -26.2%

Compound: COc1ccc(NC(=O)c2c(O)c3cccnc3n(-c3ccccc3)c2=O)cn1
- inhibition in vivo at 100 mg/kg (Rattus norvegicus [3]): 13.1%
- inhibition in vivo at 100 mg/kg (Rattus norvegicus [25]): 22.2%
- Swelling (Rattus norvegicus [26]): 72.3%
- Swelling (Rattus norvegicus [24]): 53%
- inhibition in vivo at 100 mg/kg (Rattus norvegicus [27]): 19.5%
- inhibition in vivo at 100 mg/kg (Rattus norvegicus [6]): -10.2%

Compound: O=C(Nc1nccs1)c1c(O)c2cccnc2n(-c2ccccc2)c1=O
- inhibition in vivo at 100 mg/kg (Rattus norvegicus [28]): 15.4%
- inhibition in vivo at 100 mg/kg (Rattus norvegicus [29]): 18.1%
- inhibition in vivo at 100 mg/kg (Rattus norvegicus [3]): 4.6%
- Swelling (Rattus norvegicus [30]): 69.9%
- Swelling (Rattus norvegicus [31]): 66.3%
- inhibition in vivo at 100 mg/kg (Rattus norvegicus [6]): 2.5%

Compound: Cc1cnccc1NC(=O)c1c(O)c2cccnc2n(-c2ccccc2)c1=O
- inhibition in vivo at 100 mg/kg (Rattus norvegicus [3]): 26.9%
- inhibition in vivo at 100 mg/kg (Rattus norvegicus [32]): 83.9%
- inhibition in vivo at 100 mg/kg (Rattus norvegicus [33]): 65.9%
- Swelling (Rattus norvegicus [34]): 64.6%
- Swelling (Rattus norvegicus [35]): 53.3%
- inhibition in vivo at 100 mg/kg (Rattus norvegicus [6]): 8.8%

Compound: CCCCNC(=O)c1c(O)c2cccnc2n(-c2ccccc2)c1=O
- inhibition in vivo at 100 mg/kg (Rattus norvegicus [36]): 7.7%
- inhibition in vivo at 100 mg/kg (Rattus norvegicus [3]): 12.8%
- inhibition in vivo at 100 mg/kg (Rattus norvegicus [37]): -36.7%
- Swelling (Rattus norvegicus [8]): 51.1%
- Swelling (Rattus norvegicus [9]): 62.5%
- inhibition in vivo at 100 mg/kg (Rattus norvegicus [6]): 20.4%
